Measurements from different studies.
Compare with care: the assays were run in different laboratories. pIC50: −log10 of the molar value. Values after ≈ are worked out from the molar mass of the structure shown.
Organism: Enterococcus faecalis

SMILES | test | test system | conditions | quantity | result
CC(C)CCCCCCCCCCCCc1cc(O)cc(O)c1 | microbial growth | ATCC29212 | – | pIC50 | 4.09
CN[C@H](CC(C)C)C(=O)N[C@H]1C(=O)N[C@@H](CC(N)=O)C(=O)N[C@H]2C(=O)N[C@H]3C(=O)N[C@H](C(=O)N[C@H](C(=O)O)c4cc(O)cc(O)c4-c4cc3ccc4O)[C@H](O)c3ccc(c(Cl)c3)Oc3cc2cc(c3O[C@@H]2O[C@H](CO)[C@@H](O)[C@H](O)[C@H]2O[C@H]2C[C@](C)(N)[C@H](O)[C@H](C)O2)Oc2ccc(cc2Cl)[C@H]1O | microbial killing | – | drug-resistant strain, clinical isolate | MBC | 32 µg/mL (≈ 22.1 µM)
COc1ccc(CNO)c(C)c1 | microbial growth | ATCC19433 | 8 h | MIC50 | < 80 µg/mL
C=C(NC(=O)C(=C)NC(=O)c1csc(C2=N[C@@H]3c4csc(n4)[C@H]4NC(=O)c5csc(n5)[C@H]([C@](C)(O)[C@@H](C)O)NC(=O)[C@H]5CSC(=N5)/C(=C/C)NC(=O)[C@H]([C@@H](C)O)NC(=O)c5csc(n5)[C@]3(CC2)NC(=O)[C@H](C)NC(=O)C(=C)NC(=O)[C@H](C)NC(=O)[C@H]([C@@H](C)CC)N[C@@H]2C=Cc3c([C@H](C)O)cc(nc3[C@H]2O)C(=O)O[C@@H]4C)n1)C(N)=O | microbial growth | VRE | – | MIC | 0.12 µg/mL (≈ 0.0721 µM)
CCCCCCCCCCCCCCCc1cc(O)cc(O)c1 | microbial growth | ATCC29212 | – | pIC50 | < 3.70
O=C(CCCCCCCCCCOc1ccccc1)NP(=O)(O)O | microbial growth | ATCC33186 | – | MIC | 100 µg/mL (≈ 280 µM)
CCCCCCCCCCCCCCCC(=O)NS(=O)(=O)Oc1ccc(Cl)c(Cl)c1 | microbial growth, broth dilution | ATCC33186 | – | MIC | 0.8 µg/mL (≈ 1.66 µM)
O=C(CCCCc1ccccc1)CP(=O)(O)O | microbial growth | ATCC33186 | – | MIC | > 200 µg/mL
CCCCCCCCCCCCCCCC(=O)NS(=O)(=O)OC1CCCCC1 | microbial growth, broth dilution | ATCC33186 | – | MIC | 12.5 µg/mL (≈ 29.9 µM)
CC1(C)S[C@@H]2[C@H](NC(=O)[C@H](N)c3ccccc3)C(=O)N2[C@H]1C(=O)O | microbial growth, well diffusion | ATCC51299 | 60000 µg/mL | inhibition zone | 28 mm
CCCCCCCCCCCCCCCC(=O)NS(=O)(=O)Oc1ccc(OC)cc1 | microbial growth | ATCC33186 | – | MIC | > 200 µg/mL
CC1(C)S[C@@H]2[C@H](NC(=O)COc3ccccc3)C(=O)N2[C@H]1C(=O)O | microbial killing | – | drug-resistant strain, clinical isolate | MBC | > 128 µg/mL
CC(C)CCCCCCCCCCCCCCc1cc(O)cc(O)c1 | microbial growth | ATCC29212 | – | pIC50 | 4.77
CCCCCCCC/C=C\CCCCCCCC(=O)C(F)(F)P(=O)(O)O | microbial growth | ATCC33186 | – | MIC | 6.25 µg/mL (≈ 15.8 µM)
